This passage reports inhibition and Activity results from ChEMBL document CHEMBL5357040, “Synthesis and migrastatic activity of cytochalasin analogues lacking a macrocyclic moiety” (RSC Med Chem, 2024).

Calls of active or inactive are those of the source. No cut-off for these calls is given here.

The nature of experiment [1]: Inhibition of actin (unknown origin) polymerization at 10 uM by spectrophotometer analysis. To be noted: Homo sapiens. The gist of the method:
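Pyrene-labelled actin (0.4 mg mL⁻¹) in G-buffer with compound at 10 μM or DMSO control; polymerization started with 10× actin polymerization buffer. Fluorescence (ex 360 nm, em 420 nm) followed over time until plateau.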

The test system of a further experiment is BLM. Put plainly: Migrastatic activity against human BLM cells assessed as decrease in cell migration at 10 uM incubated for 24 hrs by spheroid invasion assay. It is filed as functional, cell-based. An outline of the steps:
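BLM spheroids formed over 2 days, embedded singly in 1.5 mg mL⁻¹ rat-tail type I collagen (1× DMEM, 1% FBS), polymerized at 37 °C, overlaid with medium; 10 μM treatment. Imaged at 0 and 24 h; invasiveness as spheroid area increase. Three independent experiments, ≥8 spheroids each; one-way ANOVA.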

Experiment [2] has as its system HT-1080. Nature of the experiment: Inhibition of actin in human HT-1080 cells assessed as effect on actin cytoskeleton at 10 uM incubated for 5 mins by fluorescence microscopic analysis. In kind it is cell-based. The gist of the method: (§1)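 HT1080 cells on glass-bottom plates stained with SPY650-FastAct; untreated cells imaged every 20 s for 15 min, then compound (10 or 50 μM) added to same well and recorded 15 min at 20 s/frame by fluorescence time-lapse; actin cytoskeleton and morphology assessed from video.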

Experiment [3] concerns HT-1080. Nature of the experiment: Effect on cell morphology in human HT-1080 cells at 50 uM incubated for 5 mins by fluorescence microscopic analysis. It is filed as functional, cell-based. The gist of the method: as §1
In experiment [4] the test system is HT-1080. Put plainly: Inhibition of actin in human HT-1080 cells assessed as effect on actin cytoskeleton at 10 uM incubated for 2 mins by fluorescence microscopic analysis. It is filed as cell-based. An outline of the steps: as §1

Regarding `COC(=O)[C@@]12C(=O)N[C@@H](Cc3ccccc3)[C@@H]1[C@H](C)C(C)=C[C@@H]2CCCOCc1ccccc1`, the inhibition entry in experiment [1] is “Active”. In the experiment on BLM, the result was Active.

On to `C=C1[C@@H](C)[C@H]2[C@H](Cc3ccccc3)NC(=O)[C@@]2(C(=O)OC)[C@@H](CCOCCc2ccccc2)[C@@H]1O`, for which the inhibition entry (with HT-1080 [2]; in experiment [1]) was “Active” each time. The result in the experiment on HT-1080 [3] and with BLM was Active. Also, the inhibition result in the experiment on HT-1080 [4] is “inactive”.

On to `CC1=C[C@H](CCOCCc2ccccc2)[C@]2(CO)C(=O)N[C@@H](Cc3ccccc3)[C@@H]2[C@@H]1C`, for which the inhibition entry in experiment [1] is “Active”. Further, the outcome in the experiment with BLM was Active.

As to `C=C1[C@@H](C)[C@H]2[C@H](Cc3ccccc3)NC(=O)[C@]23[C@H](OC(C)=O)/C=C/[C@@](C)(O)C(=O)[C@@H](C)C/C=C/[C@H]3[C@@H]1O`, the inhibition entry in the experiment with HT-1080 [4] was “Active”. Also, the outcome in the experiment with BLM was inactive.

Regarding `COC(=O)[C@@]12C(=O)N[C@@H](Cc3ccccc3)[C@@H]1[C@H](C)[C@@](C)(Cl)[C@H](O)[C@@H]2CCOCCc1ccccc1`, in experiment [1], the inhibition result is “Active”.

In the case of `C=C1[C@@H](C)[C@H]2[C@H](Cc3ccccc3)NC(=O)[C@]23OC(=O)/C=C/[C@H](O)CCC[C@@H](C)C/C=C/[C@H]3[C@@H]1O`, the inhibition entry in the experiment with HT-1080 [4] is “Active”. In the experiment on BLM, the result was inactive.
